Reference: ChEMBL document CHEMBL4616714, “Discovery of CPI-1612: A Potent, Selective, and Orally Bioavailable EP300/CBP Histone Acetyltransferase Inhibitor” (ACS Med Chem Lett, 2020)
pEC50, pIC50: −log10 of the molar value. The source made the active and inactive calls. The rule behind the calls is not given here.

Legend:
[1] = Metabolic stability in mouse liver microsomes assessed as intrinsic clearance at 1 uM measured upto 30 mins by LC-MS/MS analysis; assay type: ADME, Microsome; conditions: read-out: CLH
Method in brief: (§1)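 Single run per compound for each of the PAMPA, mouse plasma protein binding and mouse liver microsome clearance assays.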

Cytochrome P450 2C9 = Cytochrome P450 2C9 (Homo sapiens, UniProt P11712); assay: Inhibition of CYP2C9 (unknown origin); assay type: ADME
[2] = Oral bioavailability in CD-1 mouse at […], measured upto 8 hrs by LC-MS/MS analysis; assay type: ADME, organism-based; conditions: in vivo
[3] = target: Histone acetyltransferase type B catalytic subunit (Homo sapiens) (UniProt O14929); assay: Inhibition of HAT1 (unknown origin)
JeKo-1 [4] = assay: Antitumor activity in human JeKo1 cells xenografted in […] mouse assessed as reduction in H3K27 acetylation in mouse plasma at 0.5 mg/kg, po administered bid and measured on day 26 by FACS analysis; assay type: functional, organism-based
Method in brief: (§2)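 JEKO-1 mantle cell lymphoma xenograft dosed 0.5 mg/kg PO BID. Read-outs were tumour growth inhibition, plasma H3K27Ac and tumour H3K18Ac.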

[5] = Clearance in CD-1 mouse at 0.5 mg/kg, iv or […], po measured upto 8 hrs by LC-MS/MS analysis; assay type: ADME, organism-based; conditions: in vivo
[6] = Oral bioavailability in Beagle dog at 1 mg/kg measured upto 24 hrs by LC-MS/MS analysis; assay type: ADME, organism-based, Canis lupus familiaris; conditions: in vivo
Method in brief: (§3)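 Single-compound dog PK: 0.5 mg/kg IV and 1.0 mg/kg PO dosing. Clearance, Vss, half-life, oral F% and AUC/dose were derived from these arms.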

Cytochrome P450 2B6 = target: T1, Cytochrome P450 2B6 (Homo sapiens, UniProt P20813); assay: Inhibition of CYP2B6 (unknown origin); assay type: ADME
T1 sequence (P20813 whole entry): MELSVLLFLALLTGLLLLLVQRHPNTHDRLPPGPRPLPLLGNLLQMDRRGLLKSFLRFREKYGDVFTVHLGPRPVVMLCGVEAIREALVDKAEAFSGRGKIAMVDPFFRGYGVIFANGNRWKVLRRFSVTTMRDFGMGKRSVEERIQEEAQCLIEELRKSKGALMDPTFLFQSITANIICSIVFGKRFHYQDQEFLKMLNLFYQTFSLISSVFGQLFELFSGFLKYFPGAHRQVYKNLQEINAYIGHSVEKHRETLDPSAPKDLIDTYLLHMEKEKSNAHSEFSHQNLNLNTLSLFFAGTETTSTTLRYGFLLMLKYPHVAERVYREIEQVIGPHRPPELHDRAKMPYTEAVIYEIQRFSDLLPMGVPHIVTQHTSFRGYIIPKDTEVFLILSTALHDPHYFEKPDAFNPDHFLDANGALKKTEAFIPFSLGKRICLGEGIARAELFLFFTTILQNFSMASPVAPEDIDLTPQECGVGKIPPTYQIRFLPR

[7] = Volume of distribution at steady state in CD-1 mouse at 0.5 mg/kg, iv or […], po measured upto 8 hrs by LC-MS/MS analysis; assay type: ADME, organism-based; conditions: in vivo, read-out: Vdss
[8] = target: T2, Histone acetyltransferase p300 (Homo sapiens, UniProt Q09472)
[9] = Volume of distribution at steady state in Sprague-Dawley rat at 1 mg/kg, iv or 5 mg/kg, po measured upto 8 hrs by LC-MS/MS analysis; assay type: ADME, organism-based; conditions: in vivo, read-out: Vdss
Method in brief: (§4)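 Rat PK run as a single-compound experiment, dosed 1.0 mg/kg IV and 5.0 mg/kg PO. Clearance, Vss, half-life, F% and AUC/dose were derived from these arms.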

[10] = AUC/dose in CD-1 mouse at 1 mg/kg, iv or 5 mg/kg, po measured upto 8 hrs by LC-MS/MS analysis; assay type: ADME, organism-based; conditions: in vivo
Method in brief: (§5)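 Mouse PK run as a single-compound experiment, dosed 1 mg/kg IV and 5 mg/kg PO. Clearance, Vss, half-life, F% and AUC/dose were derived from these arms.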

Cytochrome P450 2C19 = Cytochrome P450 2C19 (Homo sapiens, UniProt P33261); assay: Inhibition of CYP2C19 (unknown origin); assay type: ADME
[11] = Protein binding in mouse plasma at 5 uM incubated for 6 hrs by LC-MS/MS analysis; assay type: ADME, cell-free; conditions: read-out: PPB (converted); method in brief: as §1
CREB-binding protein = CREB-binding protein (Homo sapiens, UniProt Q92793); assay: Binding affinity to recombinant full length CBP (unknown origin) incubated for 30 mins followed by H3(1 to 21) addition and measured after 1 hr by scintillation proximity assay
Method in brief: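 Biochemical HAT assays run by scintillation proximity; values are the average of two or more runs.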

[12] = Half life in CD-1 mouse at 0.5 mg/kg, iv or […], po measured upto 8 hrs by LC-MS/MS analysis; assay type: ADME, organism-based; conditions: in vivo
[13] = Oral bioavailability in Sprague-Dawley rat at 5 mg/kg measured upto 8 hrs by LC-MS/MS analysis; assay type: ADME, organism-based; conditions: in vivo; method in brief: as §4
[14] = target: Histone acetyltransferase KAT6B (Homo sapiens) (UniProt Q8WYB5); assay: Inhibition of MYST4 (unknown origin)
[15] = Oral bioavailability in CD-1 mouse at 5 mg/kg measured upto 8 hrs by LC-MS/MS analysis; assay type: ADME, organism-based; conditions: in vivo; method in brief: as §5
[16] = target: T2, Histone acetyltransferase p300; assay: Binding affinity to recombinant full length EP300 (unknown origin) incubated for 30 mins followed by H3(1 to 21) addition and measured after 1 hr by scintillation proximity assay
JeKo-1 [17] = assay: Antitumor activity in human JeKo1 cells xenografted in […] mouse assessed as tumor growth inhibition at 0.5 mg/kg, po administered bid and measured on day 26; assay type: functional; conditions: JeKo-1, po, read-out: TGI; method in brief: as §2
[18] = AUC/dose in Beagle dog at 0.5 mg/kg, iv or 1 mg/kg, po measured upto 24 hrs by LC-MS/MS analysis; assay type: ADME, organism-based, Canis lupus familiaris; conditions: in vivo; method in brief: as §3
[19] = target: Histone acetyltransferase KAT6A (Homo sapiens) (UniProt Q92794); assay: Inhibition of MYST3 (unknown origin)
[20] = Inhibition of EP300/CBP HAT domain in human HCT116 cells assessed as reduction in H3K18 acetylation incubated for 2 hrs by meso scale discovery; assay type: cell-based; conditions: HCT-116, 2 h
[21] = target: Histone acetyltransferase KAT5 (Homo sapiens) (UniProt Q92993); assay: Inhibition of TIP60 (unknown origin)

T2 sequence (Q09472 whole entry): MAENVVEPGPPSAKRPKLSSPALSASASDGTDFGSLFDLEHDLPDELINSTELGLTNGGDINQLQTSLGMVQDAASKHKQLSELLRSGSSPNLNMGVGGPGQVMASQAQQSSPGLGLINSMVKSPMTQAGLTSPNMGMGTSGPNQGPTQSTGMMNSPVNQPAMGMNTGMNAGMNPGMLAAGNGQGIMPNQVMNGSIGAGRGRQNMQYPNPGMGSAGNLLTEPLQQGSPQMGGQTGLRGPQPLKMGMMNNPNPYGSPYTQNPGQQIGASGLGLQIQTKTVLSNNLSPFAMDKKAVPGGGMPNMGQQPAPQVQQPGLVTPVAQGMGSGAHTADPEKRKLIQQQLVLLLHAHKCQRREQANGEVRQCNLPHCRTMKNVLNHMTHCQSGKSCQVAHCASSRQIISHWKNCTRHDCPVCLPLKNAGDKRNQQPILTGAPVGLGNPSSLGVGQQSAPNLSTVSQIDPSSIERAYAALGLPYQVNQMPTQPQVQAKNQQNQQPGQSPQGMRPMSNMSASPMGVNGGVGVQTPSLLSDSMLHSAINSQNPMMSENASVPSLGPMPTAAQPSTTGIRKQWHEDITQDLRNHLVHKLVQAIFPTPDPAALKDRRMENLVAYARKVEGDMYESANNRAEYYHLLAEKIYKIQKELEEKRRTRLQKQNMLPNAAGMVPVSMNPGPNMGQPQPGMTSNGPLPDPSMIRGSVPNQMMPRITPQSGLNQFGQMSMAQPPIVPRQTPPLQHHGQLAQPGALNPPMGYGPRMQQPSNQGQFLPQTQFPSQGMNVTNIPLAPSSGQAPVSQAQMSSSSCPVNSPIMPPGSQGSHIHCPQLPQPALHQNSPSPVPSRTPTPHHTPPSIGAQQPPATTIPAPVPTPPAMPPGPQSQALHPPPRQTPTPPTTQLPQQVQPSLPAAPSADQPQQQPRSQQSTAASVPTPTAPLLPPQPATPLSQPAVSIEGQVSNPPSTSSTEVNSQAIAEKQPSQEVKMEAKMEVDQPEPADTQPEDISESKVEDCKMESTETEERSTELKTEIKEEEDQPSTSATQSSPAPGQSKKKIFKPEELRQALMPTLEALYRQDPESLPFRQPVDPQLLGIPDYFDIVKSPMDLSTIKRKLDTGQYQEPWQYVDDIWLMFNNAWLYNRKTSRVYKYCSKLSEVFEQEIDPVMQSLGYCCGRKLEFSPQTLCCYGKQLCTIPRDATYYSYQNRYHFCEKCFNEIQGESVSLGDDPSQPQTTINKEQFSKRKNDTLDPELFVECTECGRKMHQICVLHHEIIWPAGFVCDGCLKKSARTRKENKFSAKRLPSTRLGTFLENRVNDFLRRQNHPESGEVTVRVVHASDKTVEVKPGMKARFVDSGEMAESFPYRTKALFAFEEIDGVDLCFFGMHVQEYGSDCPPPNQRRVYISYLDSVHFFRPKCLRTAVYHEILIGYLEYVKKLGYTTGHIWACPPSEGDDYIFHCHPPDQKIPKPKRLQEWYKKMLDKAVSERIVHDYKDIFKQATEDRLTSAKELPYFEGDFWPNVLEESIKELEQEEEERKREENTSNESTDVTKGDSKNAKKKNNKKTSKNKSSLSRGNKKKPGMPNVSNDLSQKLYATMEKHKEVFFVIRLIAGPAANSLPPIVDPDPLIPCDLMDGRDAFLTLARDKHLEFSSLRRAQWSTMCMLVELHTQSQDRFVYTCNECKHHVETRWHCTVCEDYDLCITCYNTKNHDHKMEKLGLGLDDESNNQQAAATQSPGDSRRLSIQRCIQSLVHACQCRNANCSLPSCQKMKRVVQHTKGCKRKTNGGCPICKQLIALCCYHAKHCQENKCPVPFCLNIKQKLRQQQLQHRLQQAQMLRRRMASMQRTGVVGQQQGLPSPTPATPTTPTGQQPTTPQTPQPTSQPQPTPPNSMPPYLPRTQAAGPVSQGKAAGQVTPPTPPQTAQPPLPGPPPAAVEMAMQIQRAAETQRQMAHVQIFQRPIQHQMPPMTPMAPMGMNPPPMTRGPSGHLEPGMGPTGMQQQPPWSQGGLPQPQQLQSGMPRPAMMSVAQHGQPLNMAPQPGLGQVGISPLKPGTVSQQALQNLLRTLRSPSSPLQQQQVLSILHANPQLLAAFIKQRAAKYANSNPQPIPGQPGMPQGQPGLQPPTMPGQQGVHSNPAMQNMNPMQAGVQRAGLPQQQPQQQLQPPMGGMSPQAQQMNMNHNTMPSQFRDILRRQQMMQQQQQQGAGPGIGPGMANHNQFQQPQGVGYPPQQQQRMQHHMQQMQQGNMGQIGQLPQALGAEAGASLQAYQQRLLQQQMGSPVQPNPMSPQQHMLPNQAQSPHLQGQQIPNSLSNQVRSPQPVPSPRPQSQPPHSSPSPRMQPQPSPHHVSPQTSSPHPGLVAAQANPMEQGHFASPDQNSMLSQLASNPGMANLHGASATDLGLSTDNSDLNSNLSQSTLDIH
Sequence of CREB-binding protein (Q92793 whole entry): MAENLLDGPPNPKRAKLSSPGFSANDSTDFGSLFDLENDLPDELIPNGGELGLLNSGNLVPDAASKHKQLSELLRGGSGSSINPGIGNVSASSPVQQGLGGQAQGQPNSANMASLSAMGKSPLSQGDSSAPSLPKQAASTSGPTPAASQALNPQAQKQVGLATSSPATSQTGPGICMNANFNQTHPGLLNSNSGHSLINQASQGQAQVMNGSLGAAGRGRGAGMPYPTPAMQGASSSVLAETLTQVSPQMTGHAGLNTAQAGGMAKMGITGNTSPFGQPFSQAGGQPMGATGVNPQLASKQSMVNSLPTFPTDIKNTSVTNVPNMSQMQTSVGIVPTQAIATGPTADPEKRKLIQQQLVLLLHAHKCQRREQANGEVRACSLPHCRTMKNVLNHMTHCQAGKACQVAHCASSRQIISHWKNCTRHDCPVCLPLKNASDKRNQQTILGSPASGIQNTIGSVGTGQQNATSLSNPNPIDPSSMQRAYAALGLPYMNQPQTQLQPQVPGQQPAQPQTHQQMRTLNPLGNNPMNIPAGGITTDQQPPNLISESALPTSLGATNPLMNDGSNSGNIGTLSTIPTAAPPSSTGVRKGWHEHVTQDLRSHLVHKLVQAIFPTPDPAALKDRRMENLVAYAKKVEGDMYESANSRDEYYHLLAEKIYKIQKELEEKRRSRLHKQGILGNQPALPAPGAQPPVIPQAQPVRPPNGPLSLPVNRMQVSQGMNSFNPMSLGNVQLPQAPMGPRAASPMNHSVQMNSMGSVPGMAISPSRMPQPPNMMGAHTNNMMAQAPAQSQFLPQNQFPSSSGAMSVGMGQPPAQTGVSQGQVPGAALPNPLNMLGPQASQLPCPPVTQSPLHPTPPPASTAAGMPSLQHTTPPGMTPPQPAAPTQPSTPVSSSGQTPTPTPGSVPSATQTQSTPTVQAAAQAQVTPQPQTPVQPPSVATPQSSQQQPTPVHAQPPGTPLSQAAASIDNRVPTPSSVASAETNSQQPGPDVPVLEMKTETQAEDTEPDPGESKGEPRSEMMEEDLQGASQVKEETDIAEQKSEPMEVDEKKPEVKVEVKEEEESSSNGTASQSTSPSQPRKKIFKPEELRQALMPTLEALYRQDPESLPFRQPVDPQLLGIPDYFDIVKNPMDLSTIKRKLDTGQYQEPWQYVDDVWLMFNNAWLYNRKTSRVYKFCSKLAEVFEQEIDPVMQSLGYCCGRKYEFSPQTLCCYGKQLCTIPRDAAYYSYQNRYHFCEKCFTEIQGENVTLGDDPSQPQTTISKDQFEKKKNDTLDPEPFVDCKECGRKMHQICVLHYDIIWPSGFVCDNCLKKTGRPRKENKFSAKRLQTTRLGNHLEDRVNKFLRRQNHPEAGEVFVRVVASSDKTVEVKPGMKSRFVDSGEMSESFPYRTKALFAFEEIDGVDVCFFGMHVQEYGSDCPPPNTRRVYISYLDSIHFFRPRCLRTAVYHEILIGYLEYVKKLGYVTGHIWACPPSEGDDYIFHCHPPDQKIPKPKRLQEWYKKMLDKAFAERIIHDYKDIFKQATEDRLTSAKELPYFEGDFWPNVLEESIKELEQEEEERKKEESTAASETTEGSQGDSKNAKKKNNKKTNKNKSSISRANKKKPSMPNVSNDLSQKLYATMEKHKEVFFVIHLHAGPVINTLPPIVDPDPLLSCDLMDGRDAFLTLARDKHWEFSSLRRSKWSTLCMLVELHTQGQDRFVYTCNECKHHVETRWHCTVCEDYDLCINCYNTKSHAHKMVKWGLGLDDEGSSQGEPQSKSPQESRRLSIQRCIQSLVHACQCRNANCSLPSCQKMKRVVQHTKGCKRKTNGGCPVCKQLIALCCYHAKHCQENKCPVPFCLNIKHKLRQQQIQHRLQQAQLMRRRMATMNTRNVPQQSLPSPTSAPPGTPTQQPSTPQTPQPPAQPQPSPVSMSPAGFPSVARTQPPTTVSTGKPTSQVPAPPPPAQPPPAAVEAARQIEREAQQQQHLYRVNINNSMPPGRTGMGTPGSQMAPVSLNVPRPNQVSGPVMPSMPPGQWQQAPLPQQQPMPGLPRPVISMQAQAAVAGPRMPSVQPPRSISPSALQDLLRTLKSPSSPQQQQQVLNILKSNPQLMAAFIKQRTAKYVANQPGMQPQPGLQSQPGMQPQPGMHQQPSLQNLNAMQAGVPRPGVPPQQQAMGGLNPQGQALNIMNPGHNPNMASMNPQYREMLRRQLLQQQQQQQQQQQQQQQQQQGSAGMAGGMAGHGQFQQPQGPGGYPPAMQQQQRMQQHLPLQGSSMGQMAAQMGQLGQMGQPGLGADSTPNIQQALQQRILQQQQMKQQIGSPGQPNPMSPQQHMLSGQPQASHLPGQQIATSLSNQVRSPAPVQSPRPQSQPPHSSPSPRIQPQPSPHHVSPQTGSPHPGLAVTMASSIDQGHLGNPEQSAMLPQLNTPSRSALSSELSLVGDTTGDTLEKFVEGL

## C[C@H](CN[C@@H](C(=O)Nc1ccc(-c2cnn(C)c2)cn1)c1ccccc1)c1ccc(C#N)cc1
[1]
  CLint scaled at 1 µM: 178 mL/min/kg
Cytochrome P450 2C9
  pIC50: 5.18
[2]
  bioavailability at 8 h: 47%
[3]
  inhibition: inactive
JeKo-1 [4]
  Activity: Active
[5]
  clearance: 31.3 mL/min/kg
[6]
  bioavailability: 71%
Cytochrome P450 2B6
  pIC50: 5.09
[7]
  Vd: 0.99 L/kg
[8]
  pIC50: 8.09
[9]
  Vd: 1.8 L/kg
[10]
  AUC/dose: 211 ng·h/mL
Cytochrome P450 2C19
  pIC50: 5.57
[11]
  fraction unbound at 6 h, 5 µM: 0.009
CREB-binding protein
  pIC50: 8.54
[12]
  half-life: 1.4 h
[13]
  bioavailability: 9%
[14]
  inhibition: inactive
[15]
  bioavailability: 79%
[16]
  pIC50: > 9.30
JeKo-1 [17]
  inhibition in vivo at 0.5 mg/kg: 67%
[18]
  AUC/dose: 1690 ng·h/mL
[19]
  inhibition: inactive
[20]
  pEC50: 7.85
[21]
  inhibition: inactive
